ChEMBL document CHEMBL4229344 (Eur J Med Chem, 2018)
Calls of active or inactive are those of the source. The rule behind the calls is not given here.

Columns and labels:
[1] = molecular target: Tyrosine-protein kinase ABL1 (Homo sapiens, UniProt P00519); assay: Binding affinity to wild-type human non-phosphorylated ABL1 (S229 to K512 residues) expressed in mammalian expression system assessed as residual binding level at 1 uM by Kinomescan method relative to control
Summary of the method: (§1)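 Single-concentration KINOMEscan (DiscoverX) binding screen at 1 μM against a panel of 468 purified kinases and mutants. The read-out is binding relative to control.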

[2] = molecular target: Mast/stem cell growth factor receptor Kit (Homo sapiens, UniProt P10721); assay: Inhibition of c-KIT (unknown origin) using poly(4:1 Glu,Tyr) peptide as substrate preincubated for 1 hr followed by addition of ATP and measured after 30 mins by ADP-Glo bioluminescence assay
[3] = molecular target: Myotonin-protein kinase (Homo sapiens) (UniProt Q09013); assay: Binding affinity to wild-type human partial length DMPK (V47 to V415 residues) expressed in bacterial expression system assessed as residual binding level at 1 uM by Kinomescan method relative to control
Sequence of Myotonin-protein kinase (Homo sapiens) (Q09013 whole entry, the tested form may be a part): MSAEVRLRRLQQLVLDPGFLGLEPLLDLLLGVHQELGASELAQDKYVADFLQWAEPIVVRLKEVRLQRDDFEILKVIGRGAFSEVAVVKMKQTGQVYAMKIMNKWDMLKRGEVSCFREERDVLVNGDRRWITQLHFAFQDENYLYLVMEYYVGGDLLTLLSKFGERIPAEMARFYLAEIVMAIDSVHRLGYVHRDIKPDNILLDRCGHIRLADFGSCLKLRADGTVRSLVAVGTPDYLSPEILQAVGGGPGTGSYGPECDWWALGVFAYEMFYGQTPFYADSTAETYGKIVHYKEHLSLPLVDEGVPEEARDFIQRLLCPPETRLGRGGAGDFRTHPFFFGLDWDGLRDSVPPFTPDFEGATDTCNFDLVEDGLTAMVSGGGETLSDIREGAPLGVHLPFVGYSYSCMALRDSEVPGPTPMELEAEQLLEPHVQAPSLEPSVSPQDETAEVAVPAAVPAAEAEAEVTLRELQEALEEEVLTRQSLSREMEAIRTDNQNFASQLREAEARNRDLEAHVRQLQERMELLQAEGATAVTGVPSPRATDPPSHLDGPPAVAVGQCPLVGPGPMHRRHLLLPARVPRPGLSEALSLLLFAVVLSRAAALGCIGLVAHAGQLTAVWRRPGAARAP
Summary of the method: (§2)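 Kinome-wide competition binding screen against a panel of 468 purified kinases/mutants, with the test compound at a single concentration of 1 μM. Read-out is the relative binding activity of each kinase in the presence of compound.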

[4] = molecular target: Insulin receptor (Homo sapiens) (UniProt P06213); assay: Binding affinity to wild-type human partial length INSR (P997 to E1318 residues) expressed in mammalian expression system assessed as residual binding level at 1 uM by Kinomescan method relative to control
Sequence of Insulin receptor (Homo sapiens) (P06213 28-758 limits assumed): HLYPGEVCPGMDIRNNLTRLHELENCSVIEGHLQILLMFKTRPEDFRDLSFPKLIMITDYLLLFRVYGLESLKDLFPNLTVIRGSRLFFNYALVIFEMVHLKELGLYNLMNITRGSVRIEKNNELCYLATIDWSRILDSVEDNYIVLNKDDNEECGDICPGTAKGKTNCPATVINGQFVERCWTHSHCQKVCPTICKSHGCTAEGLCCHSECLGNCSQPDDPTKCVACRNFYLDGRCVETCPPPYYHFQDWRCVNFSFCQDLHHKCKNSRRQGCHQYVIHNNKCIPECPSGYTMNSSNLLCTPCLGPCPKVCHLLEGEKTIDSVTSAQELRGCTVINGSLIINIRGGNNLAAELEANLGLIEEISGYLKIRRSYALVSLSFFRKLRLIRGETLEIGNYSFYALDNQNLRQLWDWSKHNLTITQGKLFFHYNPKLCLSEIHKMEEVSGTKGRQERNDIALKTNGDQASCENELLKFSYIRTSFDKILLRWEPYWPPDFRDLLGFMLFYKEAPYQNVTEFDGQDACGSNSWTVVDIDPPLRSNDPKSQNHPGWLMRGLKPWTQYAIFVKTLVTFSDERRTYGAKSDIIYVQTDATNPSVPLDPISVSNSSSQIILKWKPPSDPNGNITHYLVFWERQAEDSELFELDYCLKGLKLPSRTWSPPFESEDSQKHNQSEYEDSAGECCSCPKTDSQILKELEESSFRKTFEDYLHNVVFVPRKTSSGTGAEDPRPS
Sequence of Insulin receptor (Homo sapiens) (P06213 763-1382 limits assumed): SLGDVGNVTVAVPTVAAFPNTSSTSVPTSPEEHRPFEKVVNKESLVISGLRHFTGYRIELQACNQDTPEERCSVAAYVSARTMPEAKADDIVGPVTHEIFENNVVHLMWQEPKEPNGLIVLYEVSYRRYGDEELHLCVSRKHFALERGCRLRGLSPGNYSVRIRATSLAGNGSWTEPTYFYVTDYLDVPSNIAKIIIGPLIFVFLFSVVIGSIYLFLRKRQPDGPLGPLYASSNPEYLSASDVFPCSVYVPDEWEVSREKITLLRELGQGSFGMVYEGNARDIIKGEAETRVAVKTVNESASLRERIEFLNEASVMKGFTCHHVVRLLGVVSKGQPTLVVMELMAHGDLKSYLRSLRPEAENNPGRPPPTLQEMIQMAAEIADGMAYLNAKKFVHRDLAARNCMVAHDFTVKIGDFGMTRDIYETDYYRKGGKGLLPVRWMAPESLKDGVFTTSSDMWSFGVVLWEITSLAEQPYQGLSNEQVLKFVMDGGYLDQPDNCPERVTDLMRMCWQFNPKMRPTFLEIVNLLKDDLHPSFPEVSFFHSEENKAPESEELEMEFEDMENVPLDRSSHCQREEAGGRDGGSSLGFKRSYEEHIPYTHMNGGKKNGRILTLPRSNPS

[5] = tested on: Mast/stem cell growth factor receptor Kit (Homo sapiens), P10721 [A829P]; assay: Binding affinity to human partial length KIT A829P mutant (I571 to D952 residues) expressed in mammalian expression system assessed as residual binding level at 1 uM by Kinomescan method relative to control
Summary of the method: (§3)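 Kinome-wide single-concentration binding screen (KINOMEscan) at 1 μM against a panel of 468 purified kinases and mutants. Read-out is relative binding of each kinase compared with control. Selectivity across the panel was summarised as an S(10) score.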

[6] = molecular target: Bone morphogenetic protein receptor type-1B (Homo sapiens) (UniProt O00238); assay: Binding affinity to wild-type human partial length BMPR1B (D178 to L502 residues) expressed in mammalian expression system assessed as residual binding level at 1 uM by Kinomescan method relative to control; summary of the method: as §1
[7] = molecular target: Cyclin-dependent kinase 4 (Homo sapiens) (UniProt P11802); assay: Binding affinity to wild-type human full length CDK4 (M1 to E303 residues) expressed in mammalian expression system assessed as residual binding level at 1 uM by Kinomescan method relative to control
Sequence of Cyclin-dependent kinase 4 (Homo sapiens) (P11802 whole entry, the tested form may be a part): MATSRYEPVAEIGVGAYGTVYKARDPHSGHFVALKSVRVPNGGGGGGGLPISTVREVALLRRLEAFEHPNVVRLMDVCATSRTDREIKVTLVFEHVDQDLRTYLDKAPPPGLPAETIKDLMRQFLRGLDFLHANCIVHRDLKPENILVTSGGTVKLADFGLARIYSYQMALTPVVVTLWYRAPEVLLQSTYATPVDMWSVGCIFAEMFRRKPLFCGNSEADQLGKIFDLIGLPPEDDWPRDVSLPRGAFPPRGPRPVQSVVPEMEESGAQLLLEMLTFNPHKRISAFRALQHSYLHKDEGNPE
Summary of the method: (§4)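 Single-concentration (1 μM) competition-binding screen run by KINOMEscan against a panel of 468 purified kinases and mutants. The read-out is the relative binding activity of the test compound to each kinase.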

[8] = molecular target: Myosin light chain kinase (Homo sapiens) (UniProt Q32MK0); assay: Binding affinity to wild-type human partial length MLCK (D488 to K800 residues) expressed in bacterial expression system assessed as residual binding level at 1 uM by Kinomescan method relative to control; summary of the method: as §2
Sequence of Myosin light chain kinase (Homo sapiens) (Q32MK0 whole entry, the tested form may be a part): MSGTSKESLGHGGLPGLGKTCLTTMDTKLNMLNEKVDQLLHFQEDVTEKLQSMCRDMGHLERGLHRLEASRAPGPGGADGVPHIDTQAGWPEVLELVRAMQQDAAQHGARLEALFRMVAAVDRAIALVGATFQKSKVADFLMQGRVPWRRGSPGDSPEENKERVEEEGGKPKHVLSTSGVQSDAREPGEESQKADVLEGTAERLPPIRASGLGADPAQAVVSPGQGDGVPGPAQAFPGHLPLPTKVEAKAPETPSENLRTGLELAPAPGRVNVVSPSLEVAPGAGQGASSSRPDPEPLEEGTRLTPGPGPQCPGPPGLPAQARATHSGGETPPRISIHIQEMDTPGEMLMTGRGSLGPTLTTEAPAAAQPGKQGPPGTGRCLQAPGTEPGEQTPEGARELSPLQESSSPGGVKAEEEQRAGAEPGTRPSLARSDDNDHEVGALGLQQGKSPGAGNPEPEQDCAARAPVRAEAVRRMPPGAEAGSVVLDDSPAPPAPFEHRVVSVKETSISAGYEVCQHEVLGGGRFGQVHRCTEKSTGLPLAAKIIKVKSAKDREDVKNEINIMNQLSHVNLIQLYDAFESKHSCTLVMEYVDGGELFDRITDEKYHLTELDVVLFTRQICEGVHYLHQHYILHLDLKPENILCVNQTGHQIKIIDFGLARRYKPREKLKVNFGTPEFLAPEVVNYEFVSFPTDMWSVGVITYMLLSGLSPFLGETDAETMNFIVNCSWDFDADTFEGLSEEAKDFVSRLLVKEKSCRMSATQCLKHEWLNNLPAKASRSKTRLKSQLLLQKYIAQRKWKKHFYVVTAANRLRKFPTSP

[9] = molecular target: Peripheral plasma membrane protein CASK (Homo sapiens) (UniProt O14936); assay: Binding affinity to wild-type human partial length CASK (M1 to H315 residues) expressed in mammalian expression system assessed as residual binding level at 1 uM by Kinomescan method relative to control; summary of the method: as §2
[10] = tested on: Tyrosine-protein kinase ABL1 (Homo sapiens), P00519 [E255K]; assay: Binding affinity to human phosphorylated ABL1 E255K mutant (S229 to K512 residues) expressed in mammalian expression system assessed as residual binding level at 1 uM by Kinomescan method relative to control; summary of the method: as §3
[11] = tested on: Tyrosine-protein kinase ABL1 (Homo sapiens), P00519 [H396P]; assay: Binding affinity to human phosphorylated ABL1 H396P mutant (S229 to K512 residues) expressed in mammalian expression system assessed as residual binding level at 1 uM by Kinomescan method relative to control; summary of the method: as §4
[12] = molecular target: Interleukin-1 receptor-associated kinase 4 (Homo sapiens) (UniProt Q9NWZ3); assay: Binding affinity to wild-type human partial length IRAK4 (M1 to S460 residues) expressed in mammalian expression system assessed as residual binding level at 1 uM by Kinomescan method relative to control
[13] = molecular target: T1, Platelet-derived growth factor receptor alpha (Homo sapiens, UniProt P16234); assay: Inhibition of PDGFRalpha in human EOL-1 cells assessed as decrease in ERK1/2 phosphorylation at T202/Y204 residues up to 300 nM after 2 hrs by Western blot analysis; format: cell-based
T1 sequence (P16234 whole entry): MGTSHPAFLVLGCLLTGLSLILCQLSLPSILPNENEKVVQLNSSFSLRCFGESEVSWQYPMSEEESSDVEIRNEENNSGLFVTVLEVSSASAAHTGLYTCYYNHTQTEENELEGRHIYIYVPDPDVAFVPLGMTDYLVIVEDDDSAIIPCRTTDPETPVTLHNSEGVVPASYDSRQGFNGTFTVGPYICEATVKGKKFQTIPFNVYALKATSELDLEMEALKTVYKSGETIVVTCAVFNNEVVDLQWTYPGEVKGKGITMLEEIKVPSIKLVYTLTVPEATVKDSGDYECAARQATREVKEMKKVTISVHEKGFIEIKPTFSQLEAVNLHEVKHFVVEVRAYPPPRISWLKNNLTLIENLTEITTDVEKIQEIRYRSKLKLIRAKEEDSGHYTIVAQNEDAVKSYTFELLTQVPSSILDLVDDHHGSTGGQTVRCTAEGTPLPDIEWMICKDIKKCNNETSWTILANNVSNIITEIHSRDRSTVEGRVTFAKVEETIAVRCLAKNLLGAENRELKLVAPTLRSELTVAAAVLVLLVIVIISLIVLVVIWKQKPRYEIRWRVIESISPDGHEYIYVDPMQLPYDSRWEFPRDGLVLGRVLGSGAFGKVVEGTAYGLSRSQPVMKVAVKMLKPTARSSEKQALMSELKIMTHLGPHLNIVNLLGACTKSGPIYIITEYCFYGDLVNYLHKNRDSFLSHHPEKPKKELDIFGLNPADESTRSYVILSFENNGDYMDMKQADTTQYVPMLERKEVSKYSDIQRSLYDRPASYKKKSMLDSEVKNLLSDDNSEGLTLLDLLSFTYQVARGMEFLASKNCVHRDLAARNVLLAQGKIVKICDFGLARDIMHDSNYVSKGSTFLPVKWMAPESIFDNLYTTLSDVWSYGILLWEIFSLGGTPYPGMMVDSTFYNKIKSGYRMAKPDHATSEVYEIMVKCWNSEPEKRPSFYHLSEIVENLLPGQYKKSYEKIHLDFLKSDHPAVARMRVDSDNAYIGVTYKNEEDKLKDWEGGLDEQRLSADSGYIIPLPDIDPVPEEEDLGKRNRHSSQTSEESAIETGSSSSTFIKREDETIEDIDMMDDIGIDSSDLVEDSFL

[14] = Half life in Sprague-Dawley rat at 10 mg/kg, po; format: ADME, organism-based; details: in vivo
[15] = molecular target: Serine/threonine-protein kinase SIK3 (Homo sapiens) (UniProt Q9Y2K2); assay: Binding affinity to wild-type human partial length QSK (A90 to L395 residues) expressed in mammalian expression system assessed as residual binding level at 1 uM by Kinomescan method relative to control
[16] = tested on: Epidermal growth factor receptor (Homo sapiens), P00533 [G719S]; assay: Binding affinity to human partial length EGFR G719S mutant (R669 to V1011 residues) expressed in bacterial expression system assessed as residual binding level at 1 uM by Kinomescan method relative to control; summary of the method: as §3
[17] = molecular target: Serine/threonine-protein kinase MAK (Homo sapiens) (UniProt P20794); assay: Binding affinity to wild-type human partial length MAK (M1 to P314 residues) expressed in bacterial expression system assessed as residual binding level at 1 uM by Kinomescan method relative to control; summary of the method: as §2
[18] = molecular target: MAP/microtubule affinity-regulating kinase 4 (Homo sapiens) (UniProt Q96L34); assay: Binding affinity to wild-type human partial length MARK4 (K29 to G340 residues) expressed in bacterial expression system assessed as residual binding level at 1 uM by Kinomescan method relative to control
[19] = molecular target: Phosphatidylinositol 3-kinase catalytic subunit type 3 (Homo sapiens) (UniProt Q8NEB9); assay: Binding affinity to wild-type human partial length VPS34 (S282 to H879 residues) expressed in mammalian expression system assessed as residual binding level at 1 uM by Kinomescan method relative to control
Sequence of Phosphatidylinositol 3-kinase catalytic subunit type 3 (Homo sapiens) (Q8NEB9 whole entry, the tested form may be a part): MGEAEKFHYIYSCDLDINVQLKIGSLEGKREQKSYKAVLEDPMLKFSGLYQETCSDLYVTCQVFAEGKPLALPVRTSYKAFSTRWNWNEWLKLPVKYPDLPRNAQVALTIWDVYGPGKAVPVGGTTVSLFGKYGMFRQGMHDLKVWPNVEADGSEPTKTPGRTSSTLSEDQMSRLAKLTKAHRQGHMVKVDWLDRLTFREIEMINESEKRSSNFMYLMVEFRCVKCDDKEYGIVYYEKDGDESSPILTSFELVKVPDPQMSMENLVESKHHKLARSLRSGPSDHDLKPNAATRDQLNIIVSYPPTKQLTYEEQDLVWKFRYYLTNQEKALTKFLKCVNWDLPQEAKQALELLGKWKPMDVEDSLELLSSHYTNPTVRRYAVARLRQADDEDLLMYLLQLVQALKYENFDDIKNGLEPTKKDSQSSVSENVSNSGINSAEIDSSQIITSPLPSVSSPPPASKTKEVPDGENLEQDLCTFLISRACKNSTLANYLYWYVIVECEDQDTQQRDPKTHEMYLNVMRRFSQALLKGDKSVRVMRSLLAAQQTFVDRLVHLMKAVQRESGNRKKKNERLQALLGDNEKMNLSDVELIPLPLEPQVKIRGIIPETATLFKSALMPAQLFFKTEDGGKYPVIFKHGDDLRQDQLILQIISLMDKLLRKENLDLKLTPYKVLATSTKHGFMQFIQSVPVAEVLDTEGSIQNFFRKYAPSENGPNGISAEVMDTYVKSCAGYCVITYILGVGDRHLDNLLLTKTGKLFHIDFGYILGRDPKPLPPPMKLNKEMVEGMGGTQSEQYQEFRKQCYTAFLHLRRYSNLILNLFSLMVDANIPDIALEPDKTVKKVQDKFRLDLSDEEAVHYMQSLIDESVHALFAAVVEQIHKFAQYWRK

[20] = molecular target: T1, Platelet-derived growth factor receptor alpha; assay: Binding affinity to wild-type human partial length PDGFRalpha (V575 to D1002 residues) expressed in mammalian expression system assessed as residual binding level at 1 uM by Kinomescan method relative to control
Summary of the method: (§5)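 KINOMEscan competition binding against a panel of 468 purified kinases/mutants, compound tested at 1 μM; readout is relative binding activity versus control.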

[21] = Half life in Sprague-Dawley rat at 1 mg/kg, iv; format: ADME, organism-based; details: in vivo
[22] = molecular target: Serine/threonine-protein kinase PAK 5 (Homo sapiens) (UniProt Q9P286); assay: Binding affinity to wild-type human partial length PAK7 (Y400 to H719 residues) expressed in bacterial expression system assessed as residual binding level at 1 uM by Kinomescan method relative to control; summary of the method: as §5
[23] = molecular target: Tyrosine-protein kinase Lyn (Homo sapiens) (UniProt P07948); assay: Binding affinity to wild-type human partial length LYN (C219 to Q511 residues) expressed in bacterial expression system assessed as residual binding level at 1 uM by Kinomescan method relative to control

## Cc1ccc(NC(=O)c2ccc(CN(CCN(C)C)C(=O)c3cccnc3)cc2)cc1Nc1nccc(-c2cccnc2)n1
[1]
  Activity: 4.9%
[2]
  IC50: > 10 µM
[3]
  Activity: 89%
[4]
  Activity: 100%
[5]
  Activity: 81%
[6]
  Activity: 95%
[7]
  Activity: 100%
[8]
  Activity: 80%
[9]
  Activity: 87%
[10]
  Activity: 80%
[11]
  Activity: 97%
[12]
  Activity: 100%
[13]
  inhibition: Active
[14]
  half-life: 2.03 h
[15]
  Activity: 96%
[16]
  Activity: 85%
[17]
  Activity: 92%
[18]
  Activity: 90%
[19]
  Activity: 100%
[20]
  Activity: 6.8%
[21]
  half-life: 2.05 h
[22]
  Activity: 92%
[23]
  Activity: 97%
